Series [1] deals with LasR, P. aeruginosa PAO-JG21. To be noted: read-out: IC50, LasR activity; cited from earlier work.
For series [2], the system named is LasR, P. aeruginosa PAO-JP2. To be noted: read-out: IC50, LasR activity; cited from earlier work.
For series [3], the system named is P. aeruginosa MH602 lasB reporter strain (PlasB: gfp(ASV)). The experiment in a line: Quorum sensing inhibition assay, GFP fluorescence of lasB reporter strain. It counts as cell-based, Pseudomonas aeruginosa. Particulars: ± standard deviation, NA: no activity; for inhibition at 62.5 µM / inhibition at 125 µM / inhibition at 250 µM: Pseudomonas aeruginosa; for inhibition at 62.5 µM: read-out: Percentage inhibition of GFP fluorescence, 62.5 μM; for inhibition at 125 µM: read-out: Percentage inhibition of GFP fluorescence, 125 μM; for inhibition at 250 µM: read-out: Percentage inhibition of GFP fluorescence, 250 μM. The method, boiled down: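 The reporter is a chromosomal lasB promoter–gfp(ASV) fusion responsive to 3-oxododecanoyl-HSL. Cultures were grown overnight in LB10, then diluted 1:100 in ABT with 0.25% tryptone and 0.13% yeast extract plus ampicillin 100 µg mL⁻¹ and gentamicin 20 µg mL⁻¹. Test compound in DMSO was tested at 62.5, 125 or 250 µM, with 1% DMSO controls. Cultures were incubated at 37 °C and shaken briefly before each read. Fluorescence (ex 485/em 535 nm) and OD600 were read every 30 min for 20 h, in triplicate per experiment.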

For series [4], the system named is Human Embryonic Kidney cell lines (HEK-293). The series is described as follows: Cytotoxicity MTT assay. Particulars: HEK-293, 25, 50 and 100 μM, 24 h. It counts as cell-based. The method, boiled down:
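HEK cells were grown in high-glucose DMEM with 10% FBS and 1% pen-strep at 37 °C and 5% CO₂. They were seeded at 10⁴ cells/well and left overnight. Test compound from DMSO stock was diluted in medium to 25, 50 and 100 µM and applied for 24 h, with a DMSO blank and a positive control. MTT in phenol-red-free DMEM was added for 3 h. Formazan was dissolved in DMSO and read at 570 and 650 nm. Viability was expressed as % of untreated control.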

For orientation: IC50 means the midpoint of a concentration-inhibition curve. Turning to `Cc1cc2nc(N)[nH]c2cc1C` [II, 5,6-dimethyl-2-aminobenzimidazole], the results for the IC50 in series [1] and in series [2] were 1400 nM and 2300 nM, respectively.

The inhibition is the change of the read-out against control, counted positive when it falls. On to `CCCc1cn(CC(=O)Nc2nc3cc(C)c(C)cc3[nH]2)nn1` [7a, N-(5,6-Dimethyl-1H-benzo[d]imidazol-2-yl)-2-(4-propyl-1H-1,2,3-triazol-1-yl)acetamide], for which, in series [3], the inhibition at 62.5 µM is 19.9 ± 3.8%, the inhibition at 125 µM is 22.1 ± 14.7% and the inhibition at 250 µM came to 31.8 ± 11%.

In the case of `CCCCCCCc1cn(CC(=O)Nc2nc3ccccc3[nH]2)nn1` [6c, N-(1H-Benzo[d]imidazol-2-yl)-2-(4-heptyl-1H-1,2,3-triazol-1-yl)acetamide], in series [3], the inhibition at 62.5 µM came out at 25.7 ± 7.62%, the inhibition at 125 µM amounted to 34.7 ± 11.6% and the inhibition at 250 µM came to 42.8 ± 14.6%.

Turning to `O=C(Cn1cc(-c2ccc([N+](=O)[O-])cc2)nn1)Nc1nc2ccccc2[nH]1` [6p, N-(1H-Benzo[d]imidazol-2-yl)-2-(4-(4-nitrophenyl)-1H-1,2,3-triazol-1-yl)acetamide], in series [3], the inhibition at 62.5 µM stood at 63.7 ± 7.51%, the inhibition at 125 µM worked out at 67.1 ± 5.45% and the inhibition at 250 µM was found to be 68.2 ± 3.87%. For the same compound, in series [4], the Cytotoxicity result is given as “low cytotoxicity”.

With `Cc1ccc(-c2cn(CC(=O)Nc3nc4ccccc4[nH]3)nn2)cc1` [6k, N-(1H-Benzo[d]imidazol-2-yl)-2-(4-(p-tolyl)-1H-1,2,3-triazol-1-yl)acetamide], in series [3], the inhibition at 62.5 µM is 36.8 ± 6.63%, the inhibition at 125 µM stood at 32.3 ± 22.2% and the inhibition at 250 µM amounted to 35.9 ± 13.8%.

Consider `Cc1cc2nc(NC(=O)CCCc3cn(CC(=O)Nc4ccccn4)nn3)[nH]c2cc1C` [12c, N-(5,6-Dimethyl-1H-benzo[d]imidazol-2-yl)-4-(1-(2-oxo-2-(pyridin-2-ylamino)ethyl)-1H-1,2,3-triazol-4-yl)butanamide], for which, in series [3], the inhibition at 125 µM stood at 7.07 ± 11.8% and the inhibition at 250 µM stood at 48.3 ± 13.4%.

Take `CCCCCc1cn(CC(=O)Nc2nc3ccccc3[nH]2)nn1` [6b, N-(1H-Benzo[d]imidazol-2-yl)-2-(4-pentyl-1H-1,2,3-triazol-1-yl)acetamide]: in series [3], the inhibition at 62.5 µM was 27.4 ± 2.36%, the inhibition at 125 µM is 38.8 ± 11.5% and the inhibition at 250 µM is 43.5 ± 6.23%.

Take `Cc1ccc(-c2cn(CC(=O)Nc3nc4cc(C)c(C)cc4[nH]3)nn2)cc1` [7i, N-(5,6-Dimethyl-1H-benzo[d]imidazol-2-yl)-2-(4-(p-tolyl)-1H-1,2,3-triazol-1-yl)acetamide]: in series [3], the inhibition at 125 µM was determined as 14.9 ± 8.82% and the inhibition at 250 µM is 50.7 ± 12.3%.

For `O=C(Cn1cc(CCCC(=O)Nc2nc3ccccc3[nH]2)nn1)Nc1ccccn1` [11c, N-(1H-Benzo[d]imidazol-2-yl)-4-(1-(2-oxo-2-(pyridin-2-ylamino)ethyl)-1H-1,2,3-triazol-4-yl)butanamide], in series [3], the inhibition at 62.5 µM amounted to 3.69 ± 11.2%, the inhibition at 125 µM was 15.7 ± 8.81% and the inhibition at 250 µM is 19.4 ± 8.16%.

With `Cc1cc2nc(NC(=O)Cn3cc(-c4ccc(O)cc4)nn3)[nH]c2cc1C` [7j, N-(5,6-Dimethyl-1H-benzo[d]imidazol-2-yl)-2-(4-(4-hydroxyphenyl)-1H-1,2,3-triazol-1-yl)acetamide], in series [3] (250 μM, 250 µM), the “Percentage inhibition of GFP fluorescence” value worked out at 44.73 ± 13.15%. In addition, in series [3], the inhibition at 62.5 µM was found to be 17.6 ± 6.21%, the inhibition at 125 µM is 24.2 ± 14.5% and the inhibition at 250 µM was over 40%.

With `O=C(Cn1cc(-c2ccc(Cl)cc2)nn1)Nc1nc2ccccc2[nH]1` [6i, N-(1H-Benzo[d]imidazol-2-yl)-2-(4-(4-chlorophenyl)-1H-1,2,3-triazol-1-yl)acetamide], in series [3], the inhibition at 62.5 µM came to 52.9 ± 8.86%, the inhibition at 125 µM amounted to 60.5 ± 6.16% and the inhibition at 250 µM is 65 ± 8.25%.

Turning to `CC(C)(C)c1ccc(-c2cn(CC(=O)Nc3nc4ccccc4[nH]3)nn2)cc1` [6l, N-(1H-Benzo[d]imidazol-2-yl)-2-(4-(4-(tert-butyl)phenyl)-1H-1,2,3-triazol-1-yl)acetamide], the inhibition at 250 µM in series [3] was determined as 35.2 ± 8.78%.

In the case of `Cc1cc2nc(NC(=O)Cn3cc(-c4ccc(C(F)(F)F)cc4)nn3)[nH]c2cc1C` [7l, N-(5,6-Dimethyl-1H-benzo[d]imidazol-2-yl)-2-(4-(4-(trifluoromethyl)phenyl)-1H-1,2,3-triazol-1-yl)acetamide], in series [3], the inhibition at 62.5 µM is 36.1 ± 7.67%, the inhibition at 125 µM came out at 56.4 ± 5.85% and the inhibition at 250 µM was found to be 65.8 ± 1.91%.

As to `Cc1cc2nc(NC(=O)Cn3cc(-c4ccc([N+](=O)[O-])cc4)nn3)[nH]c2cc1C` [7m, N-(5,6-Dimethyl-1H-benzo[d]imidazol-2-yl)-2-(4-(4-nitrophenyl)-1H-1,2,3-triazol-1-yl)acetamide], in series [3], the inhibition at 62.5 µM came to 21 ± 10.3%, the inhibition at 125 µM turned out to be 31.5 ± 16.2% and the inhibition at 250 µM came to 53.9 ± 9.78%.
